Legend:
[1] = target: 5-hydroxytryptamine receptor 4 (Cavia porcellus) (UniProt O70528); assay: 5-hydroxytryptamine 4 receptor agonistic activity was measured by twitch response enhancing activity in electrically stimulated guinea pig ileum preparation; format: functional, tissue-based
Outline: (§1)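 Longitudinal muscle strips of guinea pig ileum kept in tyrode solution with 0.1 μM methylsergide. Twitch contractions (2–3 s) evoked through platinum electrodes by square-wave pulses at 0.1 Hz and 2 ms duration. Once a stable submaximal response was reached, noncumulative concentration–response curves were built for the agonists.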

[2] = target: 5-hydroxytryptamine receptor 4 (Cavia porcellus) (UniProt O70528); assay: Relative efficacy compared to serotonin(1) in 5-hydroxytryptamine 4 assay; format: functional; outline: as §1
[3] = target: T1, 5-hydroxytryptamine receptor 2A (Rattus norvegicus, UniProt P14842); assay: (§2) Agonistic activity against 5-hydroxytryptamine 2A receptor in rat cortex using [3H]ketanserin; format: tissue-based
T1 sequence (P14842 whole entry): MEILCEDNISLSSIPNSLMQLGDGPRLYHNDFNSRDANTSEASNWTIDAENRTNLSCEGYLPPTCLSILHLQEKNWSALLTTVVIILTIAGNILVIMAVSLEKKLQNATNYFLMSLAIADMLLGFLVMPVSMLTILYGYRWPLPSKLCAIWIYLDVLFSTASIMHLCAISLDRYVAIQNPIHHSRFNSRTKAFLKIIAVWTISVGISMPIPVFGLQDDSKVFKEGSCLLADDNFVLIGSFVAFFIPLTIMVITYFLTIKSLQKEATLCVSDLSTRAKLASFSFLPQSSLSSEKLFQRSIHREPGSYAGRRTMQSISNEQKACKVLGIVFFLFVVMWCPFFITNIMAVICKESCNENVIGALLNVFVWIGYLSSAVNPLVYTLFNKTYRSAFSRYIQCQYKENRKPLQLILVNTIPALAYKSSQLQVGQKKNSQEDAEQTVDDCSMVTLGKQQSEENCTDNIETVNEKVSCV
Outline: (§3)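 Binding to rat cortex. Table footnote lists [3H]ketanserin as the radioligand.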

[4] = target: Serotonin 3 (5-HT3) receptor; assay: Antagonistic activity against 5-hydroxytryptamine 3 receptor in guinea pig ileum assay
[5] = target: T1, 5-hydroxytryptamine receptor 2A; assay: as §2; format: functional, tissue-based
[6] = target: T1, 5-hydroxytryptamine receptor 2A; assay: Agonistic activity against 5-hydroxytryptamine 2A receptor in rat cortex using [3H]-ketanserin; format: tissue-based; outline: as §3

Chain of 5-hydroxytryptamine receptor 4 (Cavia porcellus) (O70528 whole entry): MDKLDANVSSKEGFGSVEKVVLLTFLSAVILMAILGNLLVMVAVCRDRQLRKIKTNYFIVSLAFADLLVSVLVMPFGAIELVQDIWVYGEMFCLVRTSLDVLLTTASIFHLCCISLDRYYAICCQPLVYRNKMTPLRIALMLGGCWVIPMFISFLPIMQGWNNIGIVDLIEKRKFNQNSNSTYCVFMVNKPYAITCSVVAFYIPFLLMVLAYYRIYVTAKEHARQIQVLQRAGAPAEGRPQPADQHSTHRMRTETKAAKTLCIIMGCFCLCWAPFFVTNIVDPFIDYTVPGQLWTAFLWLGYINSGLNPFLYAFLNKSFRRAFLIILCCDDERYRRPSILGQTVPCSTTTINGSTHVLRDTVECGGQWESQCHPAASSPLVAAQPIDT

Row | SMILES | pD2 [1] | Relative efficacy [2] | Ki [3] | pA2 [4] | Ki [5] | Ki [6]
1 | Oc1ccc2[nH]cc(/C=N/NC3=NCCS3)c2c1 | 6.5 | 0.5 | – | – | – | –
2 | CCCCCCCCNC(=N)N/N=C/c1c[nH]c2ccc(O)cc12 | < 4 | 0 | – | – | – | –
3 | CCCCC/N=C(/N)N/N=C/c1c[nH]c2ccc([Si](C)(C)C)cc12 | < 5.5 | – | – | – | – | –
4 | CCCCCCCN(C)C(=N)N/N=C/c1c[nH]c2ccc(O)cc12 | 8 | 1.6 | 2340 nM | – | – | –
5 | N/C(=N/N=C/c1c[nH]c2ccc(O)cc12)NCCc1ccc(Cl)cc1 | 8.4 | 0.2 | – | – | – | –
6 | CCCCC/N=C(/N)N/N=C/c1c[nH]c2ccc(OCC)cc12 | < 7 | 0.1 | – | – | – | –
7 | CCCCC/N=C(/N)N/N=C/c1c[nH]c2ccc(OC(=O)c3ccccc3)cc12 | 7 | 0.5 | – | – | – | –
8 | CCCCC/N=C(/N)N/N=C/c1csc2ccc(OC)cc12 | 6.1 | 0.5 | – | – | – | –
9 | Oc1ccc2[nH]cc(/C=N/Nc3ncc[nH]3)c2c1 | 8.2 | 1 | 1620 nM | – | – | –
10 | N/C(=N/N=C/c1c[nH]c2ccc(O)cc12)NCCc1ccccc1Cl | 8.5 | 0.5 | – | – | – | –
11 | N/C(=N/C(=O)NC1CCCCC1)N/N=C/c1c[nH]c2ccc(O)cc12 | 8.5 | 0.5 | – | – | – | –
12 | N/C(=N/N=C/c1c[nH]c2ccc(O)cc12)NCCc1ccccc1 | 9.1 | 1 | – | – | – | –
13 | CCCCC/N=C(/N)N/N=C/c1c[nH]c2ccc(O)nc12 | 7.8 | 0.9 | 1350 nM | – | – | –
14 | CCCCC/N=C(/N)N/N=C/c1csc2ccc(O)cc12 | < 7 | – | – | – | – | –
15 | N/C(=N/N=C/c1c[nH]c2ccc(O)cc12)NCCCO | 7.7 | 0.7 | – | – | – | –
16 | Oc1ccc2[nH]cc(/C=N/NC3=NCCN3)c2c1 | 7.3 | 0.7 | – | – | – | –
17 | CCCCC/N=C(/N)N/N=C/c1c[nH]c2ccc(NS(C)(=O)=O)cc12 | < 4 | 0 | – | – | – | –
18 | CCCCC/N=C(/N)N/N=C/c1c[nH]c2ccc(OC(=O)N(C)C)cc12 | < 7 | 0.7 | – | – | – | –
19 | CCCCC/N=C(/N)N/N=C/c1c[nH]c2ccc(OCC=C(C)C)cc12 | 8.15 | 2.2 | 6310 nM | < 5 | – | –
20 | N/C(=N/N=C/c1c[nH]c2ccc(O)cc12)NCCCc1ccccc1 | 8.5 | 0.4 | – | – | – | –
21 | CCCCC/N=C(/N)N/N=C/c1c[nH]c2ccc(OCCOC)cc12 | 6.6 | 0.7 | – | – | – | –
22 | Cl.N=C(N)N/N=C/c1c[nH]c2ccc(O)cc12 | 8.8 | 1.5 | – | < 5 | 240 nM | –
23 | CCCCC/N=C(/N)N/N=C/c1c[nH]c2ccc(OC)nc12 | 7.1 | 1 | – | – | – | –

Row | SMILES | pD2 [1] | Relative efficacy [2] | Ki [3] | pA2 [4] | Ki [5] | Ki [6]
24 | CN(/N=C/c1c[nH]c2ccc(O)cc12)C(=N)N | 5.8 | 0.5 | – | – | – | –
25 | CCCCCNC(=N)N/N=C/c1c[nH]c2ccc(OC)cc12 | 6.9 | 0.2 | – | – | – | –
26 | CCCCC/N=C(/N)N/N=C/c1c[nH]c2ccc(OC(C)C)cc12 | 6.8 | 0.5 | – | < 5 | – | 2510 nM
27 | CN1CCN=C1N/N=C/c1c[nH]c2ccc(O)cc12 | < 4 | 0 | – | – | – | –
28 | CCCCC/N=C(/N)N/N=C/c1c[nH]c2ccc(OCCC(C)C)cc12 | 5.9 | 0.8 | – | – | – | –
29 | Oc1ccc2[nH]cc(/C=N/Nc3ccccn3)c2c1 | 6.1 | 0.8 | – | – | – | –
30 | CCCC(=O)/N=C(/N)N/N=C/c1c[nH]c2ccc(O)cc12 | 7.7 | 1 | – | – | – | –
31 | Oc1ccc2[nH]cc(/C=N/NC3=NCCC3)c2c1 | 7.1 | 1 | – | – | – | –
32 | CCCCC/N=C(/N)N/N=C/c1c[nH]c2ccccc12 | < 6 | 0.1 | – | – | – | –
33 | CCCCCNC(=N)N/N=C/c1c[nH]c2ccc(O)cc12 | 9.3 | 0.9 | 224 nM | < 5 | – | –
34 | CCCCC/N=C(/N)N/N=C/c1c[nH]c2ccc(OCOC)cc12 | 7.5 | 0.7 | – | – | – | –
35 | CCCCC/N=C(/N)N/N=C/c1c[nH]c2ccc(OCC(=O)N(C)C)cc12 | 7.3 | 1.4 | – | – | – | –
36 | CCCCC/N=C(/N)N/N=C/c1c[nH]c2ccc(N)cc12 | 7.6 | 1.6 | – | – | – | –
37 | CCCCC/N=C(/N)N/N=C/c1[nH]nc2ccc(O)cc12 | < 4 | 0 | – | – | – | –
38 | Cl.N/C(=N/N=C/c1c[nH]c2ccc(O)cc12)NCCc1ccc(Cl)c(Cl)c1 | > 10 | 0.1 | – | < 5 | – | 191 nM
39 | N/C(=N/N=C/c1c[nH]c2ccc(O)cc12)NCCNC(=O)c1ccccc1 | 8.5 | 0.5 | – | – | – | –
40 | COc1cccc(CCNC(=N)N/N=C/c2c[nH]c3ccc(O)cc23)c1 | 8.9 | 0.5 | – | – | – | –
41 | CCCCC/N=C(/N)N/N=C/c1c[nH]c2ccc(OCCN(C)C)cc12 | 7.6 | 0.3 | – | – | – | –
42 | CCCCC/N=C(/N)N/N=C/c1c[nH]c2ccc(OC(=O)CCCCC)cc12 | < 4 | 0 | – | – | – | –
43 | CCCCC/N=C(/N)N/N=C/c1[nH]nc2ccc(OC)cc12 | < 4 | 0 | – | – | – | –
44 | CCCCC/N=C(/N)N/N=C/c1c[nH]c2ccc(OCc3ccccc3)cc12 | < 6 | 1.8 | – | – | – | –
45 | CCCCC/N=C(/N)N/N=C/c1c[nH]c2ccc(OCCO)cc12 | 7.4 | 1 | – | – | – | –
46 | CCCCCN(C)C(=N)N/N=C/c1c[nH]c2ccc(O)cc12 | 7.7 | 0.3 | – | – | – | –
